# Like-named read-outs stand apart in the source and are kept apart here.
# Tests used:
# [1] = tested on: healthy subjects; settings: cited from earlier work
# [2] = tested on: healthy subjects; assay type: in vivo, human
# Summary of the method: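 Healthy subjects randomised to once-weekly s.c. test peptide or placebo, escalated every 4 weeks (0.25, 0.5, 1.0, 1.5 mg) over 16 weeks. Supine continuous 12-lead Holter (Mason-Likar) ECGs at steady state of each level: pre-dose and 12, 18, 24, 25, 26, 27, 30, 36, 42, 48 h. QT/RR measured semi-automatically, lead II. QTcI=QT/RR^β (subject-specific β); QTcL, QTcF, QTcB. Placebo-subtracted baseline-adjusted means, two-sided 90% CIs.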
# [3] = tested on: healthy subjects; assay: Safety and tolerability; assay type: in vivo, human
# Summary of the method: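 Healthy subjects received s.c. test peptide or placebo once weekly for 16 weeks, escalating 0.25→0.5→1.0→1.5 mg every 4 weeks, with 5–7-week follow-up. Some injections were given on-site, the rest self-administered. Recorded: adverse events, hypoglycaemic events, anti-drug antibodies at follow-up, haematology, biochemistry, urinalysis, calcitonin, vital signs, ECG, physical examination, body weight and fasting plasma glucose changes from baseline.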
# [4] = phase 3 trials; cited from earlier work
# [5] = Pharmacokinetics of semaglutide at steady state of each dose level; assay type: in vivo, human; settings: doses 0.25-1.5 mg at steady state
# [6] = tested on: dipeptidyl peptidase-4 (DPP-4); settings: due to substitution at position 8; cited from earlier work
# [7] = tested on: healthy subjects; assay: Other ECG assessments; assay type: in vivo, human
# Summary of the method: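 ECGs come from the same Holter recordings: 11 time points, pre-dose to 48 h after last dose at 0.5, 1.0 and 1.5 mg. HR, PR and QRS use the same model. Outlier cut-offs: HR <50 or >100 bpm; PR >220 ms and/or >25% change from baseline; QRS >110 ms and/or >25% change. A cardiologist read one random ECG per time point for T/U wave abnormalities.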
# [8] = tested on: healthy subjects; assay type: in vivo, human; settings: single oral 400 mg dose, N = 76
# Summary of the method: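 Placebo-arm subjects received single oral 400 mg positive control or matching placebo in nested crossover, before (baseline) and after (week 15) placebo treatment. […] Supine Holter ECGs pre-dose and 1, 2, 3, 6, 12, 18, 24 h. QTcI analysed by ANOVA (treatment, period, subject fixed; pre-dose QTcI covariate). 3 and 6 h confirmatory with 95% CI; other times with 90% CI.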
# [9] = 1.5 mg at steady state, 0-48 h after dosing
# [10] = s.c. once weekly, escalated 0.25 to 1.5 mg over 16 weeks, N = 83
molecule,measurement,setting,value
dulaglutide,QTc prolongation,[1]; administered once weekly,not associated with QTc prolongation
same,PR interval prolongation,[1],A PR interval prolongation has also been observed
albiglutide,PR interval prolongation,[1],A PR interval prolongation has also been observed
same,Prolongation of the QTcI interval or QTc by other correction methods,[1]; healthy subjects,neither albiglutide administered once weekly nor liraglutide administered once daily have been observed to prolong the QTcI interval
exenatide,Correlation between exposure and QTc interval,[1]; single dose,positive correlation
same,Prolongation of QTcP or QTcI,"[1]; supratherapeutic concentrations, intravenous, healthy subjects",no prolongation
CC[C@H](C)[C@H](NC(=O)[C@H](Cc1ccccc1)NC(=O)[C@H](CCC(=O)O)NC(=O)[C@H](CCCCNC(=O)COCCOCCNC(=O)COCCOCCNC(=O)CC[C@H](NC(=O)CCCCCCCCCCCCCCCCC(=O)O)C(=O)O)NC(=O)[C@H](C)NC(=O)[C@H](C)NC(=O)[C@H](CCC(N)=O)NC(=O)CNC(=O)[C@H](CCC(=O)O)NC(=O)[C@H](CC(C)C)NC(=O)[C@H](Cc1ccc(O)cc1)NC(=O)[C@H](CO)NC(=O)[C@H](CO)NC(=O)[C@@H](NC(=O)[C@H](CC(=O)O)NC(=O)[C@H](CO)NC(=O)[C@@H](NC(=O)[C@H](Cc1ccccc1)NC(=O)[C@@H](NC(=O)CNC(=O)[C@H](CCC(=O)O)NC(=O)C(C)(C)NC(=O)[C@@H](N)Cc1cnc[nH]1)[C@@H](C)O)[C@@H](C)O)C(C)C)C(=O)N[C@@H](C)C(=O)N[C@@H](Cc1c[nH]c2ccccc12)C(=O)N[C@@H](CC(C)C)C(=O)N[C@H](C(=O)N[C@@H](CCCNC(=N)N)C(=O)NCC(=O)N[C@@H](CCCNC(=N)N)C(=O)NCC(=O)O)C(C)C [semaglutide],Upper limits of all 11 two-sided 90% CIs for the mean ΔΔQTcI,"[2]; 0.5 mg at steady state, 0-48 h after dosing",< 10 ms
same,Upper limits of all 11 two-sided 90% CIs for the mean ΔΔQTcI,"[2]; 1.0 mg at steady state, 0-48 h after dosing",< 10 ms
same,Maximum upper limit of the two-sided 90% CI for the time-matched ΔΔQTcI,[2]; [9],0.3 ms
same,Upper limits of the 11 two-sided 90% CIs of ΔΔQTcI,[2]; [9],< 10 ms
same,"Prolongation of the uncorrected QT interval, QTcL or QTcF","[2]; doses of 0.5, 1.0 and 1.5 mg at steady state",No prolongation was observed
same,"QTcB, upper limits of the 90% CIs",[2]; for at least one time point at all dose levels,> 10 ms
same,Diastolic BP change from baseline to last dose,"[3]; 16-week treatment, mean ± SD",5 ± 8 mmHg
same,HR change from baseline to last dose (vital signs),"[3]; 16-week treatment, mean ± SD",10 ± 9 bpm
same,Development of anti-semaglutide antibodies,[3]; at follow-up,no subjects developed anti-semaglutide antibodies
same,Severe hypoglycemic episodes,[3]; in vivo,No severe hypoglycemic episodes were reported
same,"Events leading to withdrawal, percentage of subjects",[3]; [10],2.4%
same,"Gastrointestinal disorders (predominantly nausea, vomiting and diarrhea), subjects",[3]; [10],56.6%
same,"Metabolism and nutrition disorders (predominantly decreased appetite), subjects",[3]; [10],51.8%
same,Mean increases in HR with semaglutide versus placebo,[4],up to 3 bpm
same,Increase in AUC0−48h and Cmax with increasing dose,[5],consistent with dose proportionality
same,Susceptibility to degradation by dipeptidyl peptidase-4 (DPP-4),[6],less susceptible to degradation
same,Increased PR interval of > 25% above baseline,[7]; 0.5 mg group,none
same,Increased PR interval of > 25% above baseline,[7]; 1.0 and 1.5 mg treatment groups,five
same,Second-degree or higher-grade atrioventricular block,[7]; all ECGs evaluated by the cardiologist,no observations of a second-degree atrioventricular block or higher-grade atrioventricular blocks
same,Changes in QRS complex duration of > 25% above baseline,[7]; any of the treatment arms,No changes
same,Subjects with T wave abnormalities,"[7]; doses 0.5 or 1.0 mg, female subjects, all of no clinical relevance",three
same,U wave abnormalities,[7]; either group,no U wave abnormalities were observed
COc1c(N2C[C@@H]3CCCN[C@@H]3C2)c(F)cc2c(=O)c(C(=O)O)cn(C3CC3)c12 [moxifloxacin],"Estimated treatment difference moxifloxacin vs. placebo, QTcI",[8]; 1 h after dosing,10.0 ms
same,"Estimated treatment difference moxifloxacin vs. placebo, QTcI",[8]; 2 h after dosing,12.3 ms
same,"Estimated treatment difference moxifloxacin vs. placebo, QTcI",[8]; 3 h after dosing (confirmatory endpoint),12.3 ms
same,"Estimated treatment difference moxifloxacin vs. placebo, QTcI",[8]; 6 h after dosing (confirmatory endpoint),8.9 ms
liraglutide,PR interval prolongation,[1],A PR interval prolongation has also been observed
same,Prolongation of the QTcI interval or QTc by other correction methods,[1]; healthy subjects,neither albiglutide administered once weekly nor liraglutide administered once daily have been observed to prolong the QTcI interval

# — PMC6064589 (Diabetes Therapy, 2018)
